Assay results published in ChEMBL document CHEMBL4152188, “Design, synthesis and biological evaluation of C(4) substituted monobactams as antibacterial agents against multidrug-resistant Gram-negative bacteria” (Eur J Med Chem, 2018).

Tests used:
Format in all cases: functional
[1] = tested on: Escherichia coli; test: Antibacterial activity against extended-spectrum beta-lactamase producing Escherichia coli isolate 106342 after 18 hrs by CLSI broth microdilution method; details: isolate 106342, 18 h
[2] = tested on: Escherichia coli; test: Antibacterial activity against extended-spectrum beta-lactamase producing Escherichia coli isolate 212648 after 18 hrs by CLSI broth microdilution method; details: isolate 212648, 18 h
[3] = tested on: Klebsiella pneumoniae; test: Antibacterial activity against KPC-2 producing Klebsiella pneumoniae isolate 209735 after 18 hrs by CLSI broth microdilution method; details: isolate 209735, 18 h
[4] = tested on: Escherichia coli; test: Antibacterial activity against extended-spectrum beta-lactamase producing Escherichia coli isolate 209285 after 18 hrs by CLSI broth microdilution method; details: isolate 209285, 18 h
[5] = tested on: Klebsiella pneumoniae; test: Antibacterial activity against KPC-2 producing Klebsiella pneumoniae isolate 212423 after 18 hrs by CLSI broth microdilution method; details: isolate 212423, 18 h
[6] = tested on: Klebsiella pneumoniae; test: Antibacterial activity against KPC-2 producing Klebsiella pneumoniae isolate 212232 after 18 hrs by CLSI broth microdilution method; details: isolate 212232, 18 h
[7] = tested on: Pseudomonas aeruginosa; test: Selectivity index, ratio of MIC for against IMP-4 producing Pseudomonas aeruginosa isolate 212886 to MIC for against IMP-4 producing Pseudomonas aeruginosa isolate 212886 in presence of BPL
[8] = tested on: Pseudomonas aeruginosa; test: Antibacterial activity against IMP-4 producing Pseudomonas aeruginosa isolate 212886 after 18 hrs in presence of BPL by CLSI broth microdilution method; details: isolate 212886, 18 h
Procedure, shortened: (§1)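 CLSI broth microdilution against clinical isolates (ESBL E. coli, KPC-2 MDR K. pneumoniae, IMP-4 MDR P. aeruginosa; five per species). Iron limitation: Mueller-Hinton broth supplemented with 16 mg/liter 2,2'-bipyridyl to complex iron and induce iron uptake systems. Read-out: MIC.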

[9] = tested on: Escherichia coli; test: Antibacterial activity against Escherichia coli isolate 210737 after 18 hrs by CLSI broth microdilution method; details: isolate 210737, 18 h
[10] = tested on: Pseudomonas aeruginosa; test: Antibacterial activity against IMP-4 producing Pseudomonas aeruginosa isolate 208247 after 18 hrs in presence of BPL by CLSI broth microdilution method; details: isolate 208247, 18 h; procedure, shortened: as §1
[11] = tested on: Pseudomonas aeruginosa; test: Selectivity index, ratio of MIC for against IMP-4 producing Pseudomonas aeruginosa isolate 209321 to MIC for against IMP-4 producing Pseudomonas aeruginosa isolate 209321 in presence of BPL
[12] = tested on: Escherichia coli; test: Antibacterial activity against extended-spectrum beta-lactamase producing Escherichia coli isolate 212648 after 18 hrs in presence of BPL by CLSI broth microdilution method; details: isolate 212648, 18 h; procedure, shortened: as §1
[13] = tested on: Klebsiella pneumoniae; test: Antibacterial activity against KPC-2 producing Klebsiella pneumoniae isolate 209735 after 18 hrs in presence of BPL by CLSI broth microdilution method; details: isolate 209735, 18 h; procedure, shortened: as §1
[14] = tested on: Klebsiella pneumoniae; test: Antibacterial activity against KPC-2 producing Klebsiella pneumoniae isolate 212423 after 18 hrs in presence of BPL by CLSI broth microdilution method; details: isolate 212423, 18 h; procedure, shortened: as §1
[15] = tested on: Pseudomonas aeruginosa; test: Antibacterial activity against IMP-4 producing Pseudomonas aeruginosa isolate 208247 after 18 hrs by CLSI broth microdilution method; details: isolate 208247, 18 h
[16] = tested on: Klebsiella pneumoniae; test: Antibacterial activity against KPC-2 producing Klebsiella pneumoniae isolate 212229 after 18 hrs in presence of BPL by CLSI broth microdilution method; details: isolate 212229, 18 h; procedure, shortened: as §1
[17] = tested on: Klebsiella pneumoniae; test: Antibacterial activity against KPC-2 producing Klebsiella pneumoniae isolate 209632 after 18 hrs by CLSI broth microdilution method; details: isolate 209632, 18 h
[18] = tested on: Pseudomonas aeruginosa; test: Antibacterial activity against IMP-4 producing Pseudomonas aeruginosa isolate 207272 after 18 hrs in presence of BPL by CLSI broth microdilution method; details: isolate 207272, 18 h; procedure, shortened: as §1
[19] = tested on: Pseudomonas aeruginosa; test: Selectivity index, ratio of MIC for against IMP-4 producing Pseudomonas aeruginosa isolate 207272 to MIC for against IMP-4 producing Pseudomonas aeruginosa isolate 207272 in presence of BPL
[20] = tested on: Pseudomonas aeruginosa; test: Selectivity index, ratio of MIC for against IMP-4 producing Pseudomonas aeruginosa isolate 209471 to MIC for against IMP-4 producing Pseudomonas aeruginosa isolate 209471 in presence of BPL
[21] = tested on: Pseudomonas aeruginosa; test: Antibacterial activity against IMP-4 producing Pseudomonas aeruginosa isolate 209321 after 18 hrs by CLSI broth microdilution method; details: isolate 209321, 18 h
[22] = tested on: Pseudomonas aeruginosa; test: Antibacterial activity against IMP-4 producing Pseudomonas aeruginosa isolate 207272 after 18 hrs by CLSI broth microdilution method; details: isolate 207272, 18 h
[23] = tested on: Escherichia coli; test: Antibacterial activity against extended-spectrum beta-lactamase producing Escherichia coli isolate 208687 after 18 hrs by CLSI broth microdilution method; details: isolate 208687, 18 h
[24] = tested on: Escherichia coli; test: Selectivity index, ratio of MIC for against extended-spectrum beta-lactamase producing Escherichia coli isolate 106342 to MIC for extended-spectrum beta-lactamase producing Escherichia coli isolate 106342 in presence of BPL
[25] = tested on: Escherichia coli; test: Antibacterial activity against extended-spectrum beta-lactamase producing Escherichia coli isolate 209285 after 18 hrs in presence of BPL by CLSI broth microdilution method; details: isolate 209285, 18 h; procedure, shortened: as §1
[26] = tested on: Pseudomonas aeruginosa; test: Antibacterial activity against IMP-4 producing Pseudomonas aeruginosa isolate 209471 after 18 hrs by CLSI broth microdilution method; details: isolate 209471, 18 h
[27] = tested on: Klebsiella pneumoniae; test: Antibacterial activity against KPC-2 producing Klebsiella pneumoniae isolate 212229 after 18 hrs by CLSI broth microdilution method; details: isolate 212229, 18 h
[28] = tested on: Escherichia coli; test: Antibacterial activity against Escherichia coli isolate 210737 after 18 hrs in presence of BPL by CLSI broth microdilution method; details: isolate 210737, 18 h; procedure, shortened: as §1
[29] = tested on: Escherichia coli; test: Antibacterial activity against extended-spectrum beta-lactamase producing Escherichia coli isolate 208687 after 18 hrs in presence of BPL by CLSI broth microdilution method; details: isolate 208687, 18 h; procedure, shortened: as §1
[30] = tested on: Pseudomonas aeruginosa; test: Selectivity index, ratio of MIC for against IMP-4 producing Pseudomonas aeruginosa isolate 208247 to MIC for against IMP-4 producing Pseudomonas aeruginosa isolate 208247 in presence of BPL
[31] = tested on: Klebsiella pneumoniae; test: Antibacterial activity against KPC-2 producing Klebsiella pneumoniae isolate 212232 after 18 hrs in presence of BPL by CLSI broth microdilution method; details: isolate 212232, 18 h; procedure, shortened: as §1
[32] = tested on: Escherichia coli; test: Antibacterial activity against extended-spectrum beta-lactamase producing Escherichia coli isolate 106342 after 18 hrs in presence of BPL by CLSI broth microdilution method; details: isolate 106342, 18 h; procedure, shortened: as §1
[33] = tested on: Pseudomonas aeruginosa; test: Antibacterial activity against IMP-4 producing Pseudomonas aeruginosa isolate 212886 after 18 hrs by CLSI broth microdilution method; details: isolate 212886, 18 h
[34] = tested on: Pseudomonas aeruginosa; test: Antibacterial activity against IMP-4 producing Pseudomonas aeruginosa isolate 209471 after 18 hrs in presence of BPL by CLSI broth microdilution method; details: isolate 209471, 18 h; procedure, shortened: as §1
[35] = tested on: Pseudomonas aeruginosa; test: Antibacterial activity against IMP-4 producing Pseudomonas aeruginosa isolate 209321 after 18 hrs in presence of BPL by CLSI broth microdilution method; details: isolate 209321, 18 h; procedure, shortened: as §1
[36] = tested on: Klebsiella pneumoniae; test: Antibacterial activity against KPC-2 producing Klebsiella pneumoniae isolate 209632 after 18 hrs in presence of BPL by CLSI broth microdilution method; details: isolate 209632, 18 h; procedure, shortened: as §1
[37] = tested on: Escherichia coli; test: Selectivity index, ratio of MIC for against Escherichia coli isolate 210737 to MIC for Escherichia coli isolate 210737 in presence of BPL
[38] = tested on: Escherichia coli; test: Selectivity index, ratio of MIC for against extended-spectrum beta-lactamase producing Escherichia coli isolate 208687 to MIC for extended-spectrum beta-lactamase producing Escherichia coli isolate 208687 in presence of BPL
[39] = tested on: Klebsiella pneumoniae; test: Selectivity index, ratio of MIC for against KPC-2 producing Klebsiella pneumoniae isolate 212232 to MIC for against KPC-2 producing Klebsiella pneumoniae isolate 212232 in presence of BPL
[40] = tested on: Klebsiella pneumoniae; test: Selectivity index, ratio of MIC for against KPC-2 producing Klebsiella pneumoniae isolate 212423 to MIC for against KPC-2 producing Klebsiella pneumoniae isolate 212423 in presence of BPL
[41] = tested on: Klebsiella pneumoniae; test: Selectivity index, ratio of MIC for against KPC-2 producing Klebsiella pneumoniae isolate 212229 to MIC for against KPC-2 producing Klebsiella pneumoniae isolate 212229 in presence of BPL
[42] = tested on: Escherichia coli; test: Selectivity index, ratio of MIC for against extended-spectrum beta-lactamase producing Escherichia coli isolate 212648 to MIC for extended-spectrum beta-lactamase producing Escherichia coli isolate 212648 in presence of BPL
[43] = tested on: Escherichia coli; test: Selectivity index, ratio of MIC for against extended-spectrum beta-lactamase producing Escherichia coli isolate 209285 to MIC for extended-spectrum beta-lactamase producing Escherichia coli isolate 209285 in presence of BPL
[44] = tested on: Klebsiella pneumoniae; test: Selectivity index, ratio of MIC for against KPC-2 producing Klebsiella pneumoniae isolate 209735 to MIC for against KPC-2 producing Klebsiella pneumoniae isolate 209735 in presence of BPL
[45] = tested on: Klebsiella pneumoniae; test: Selectivity index, ratio of MIC for against KPC-2 producing Klebsiella pneumoniae isolate 209632 to MIC for against KPC-2 producing Klebsiella pneumoniae isolate 209632 in presence of BPL

C#CC1[C@H](NC(=O)/C(=N\OC(c2cc(=O)c(O)cn2O)C(C)C)c2csc(N)n2)C(=O)N1S(=O)(=O)O (stereo partly specified)
> 64 mg/L: MIC [2] | MIC [3] | MIC [4] | MIC [5] | MIC [6] | MIC [8] | MIC [9] | MIC [12] | MIC [13] | MIC [14] | MIC [16] | MIC [17] | MIC [18] | MIC [22] | MIC [23] | MIC [25] | MIC [26] | MIC [27] | MIC [28] | MIC [29] | MIC [31] | MIC [33] | MIC [34] | MIC [36]
1: Selectivity Index [11] | Selectivity Index [24]
64 mg/L: MIC [1] | MIC [15] | MIC [21] | MIC [32] | MIC [35]
1 - 2: Selectivity Index [7] | Selectivity Index [19] | Selectivity Index [20]
32 mg/L: MIC [10]
2: Selectivity Index [30]

CC(C)C(O/N=C(\C(=O)NC1C(=O)N(S(=O)(=O)O)C12CCCC2)c1csc(N)n1)c1cc(=O)c(O)cn1O (stereo unspecified)
2: Selectivity Index [37] | Selectivity Index [38] | Selectivity Index [40] | Selectivity Index [20] | Selectivity Index [43] | Selectivity Index [30]
8 mg/L: MIC [10] | MIC [17]
0.5 mg/L: MIC [9] | MIC [25] | MIC [29] | MIC [32]
4 mg/L: MIC [2] | MIC [3] | MIC [6] | MIC [27]
1 mg/L: MIC [4] | MIC [12] | MIC [13] | MIC [14] | MIC [16] | MIC [23] | MIC [31] | MIC [36]
32 mg/L: MIC [26]
0.25 mg/L: MIC [28]
8: Selectivity Index [45]
2 mg/L: MIC [1] | MIC [5]
16 mg/L: MIC [8] | MIC [15] | MIC [18] | MIC [21] | MIC [22] | MIC [33] | MIC [34] | MIC [35]
1: Selectivity Index [7] | Selectivity Index [11] | Selectivity Index [19]
4: Selectivity Index [39] | Selectivity Index [41] | Selectivity Index [42] | Selectivity Index [24] | Selectivity Index [44]
